Test results published in ChEMBL document CHEMBL1150421, “Synthesis and analgesic/anti-inflammatory evaluation of fused heterocyclic ring systems incorporating phenylsulfonyl moiety” (2008).

Assays:
Mus musculus [1] = experiment: Analgesic activity in Albino mouse at 50 mg/kg, po assessed as thermal stimuli reaction time change after 30 mins by hot plate method relative to basal level; type: functional
In short: (§1)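 Hot-plate at 52 °C ± 0.1 °C with a 60 s cut-off, six mice per group. Dosing was oral, 50 mg/kg in 2% Tween 80. Latency to paw licking or jumping was recorded before dosing and at 0.5, 1 and 2 h. Results are given as % change from the pre-drug value, with one-way ANOVA and Duncan's test (P < 0.05).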

Mus musculus [2] = experiment: Analgesic activity in Albino mouse at 50 mg/kg, po assessed as thermal stimuli reaction time change after 30 mins by hot plate method relative to indomethacin; type: functional
Mus musculus [3] = experiment: Analgesic activity in Albino mouse at 50 mg/kg, po assessed as thermal stimuli reaction time change after 1 hr by hot plate method relative to basal level; type: functional; in short: as §1
Mus musculus [4] = experiment: Analgesic activity in Albino mouse at 50 mg/kg, po assessed as thermal stimuli reaction time change after 1 hr by hot plate method relative to indomethacin; type: functional
Mus musculus [5] = experiment: Analgesic activity in Albino mouse at 50 mg/kg, po assessed as thermal stimuli reaction time change after 2 hrs by hot plate method relative to basal level; type: functional; in short: as §1
Mus musculus [6] = experiment: Analgesic activity in Albino mouse at 50 mg/kg, po assessed as thermal stimuli reaction time change after 2 hrs mins by hot plate method relative to indomethacin; type: functional
Mus musculus [7] = experiment: Analgesic activity against visceral pain in Albino mouse assessed as acetic acid-induced writhing at 50 mg/kg, po after 30 mins; type: functional
In short: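 Mice (20–25 g, acclimatized 1 week, 12 h light/dark, 21–23 °C) given compound orally at 50 mg/kg as a suspension in 2% Tween 80. Negative controls got water in Tween 80. Visceral pain measured as acetic acid-induced writhing; indomethacin 50 mg/kg was the reference.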

Mus musculus [8] = experiment: Analgesic activity against visceral pain in Albino mouse assessed as acetic acid-induced writhing at 50 mg/kg, po after 30 mins relative to indomethacin; type: functional
Rattus norvegicus [9] = experiment: Antiinflammatory activity in Albino rat assessed as inhibition of carrageenan-induced edema at 50 mg/kg, po after 1 hr
Rattus norvegicus [10] = experiment: Antiinflammatory activity in Albino rat assessed as inhibition of carrageenan-induced edema at 50 mg/kg, po after 2 hrs
Rattus norvegicus [11] = experiment: Antiinflammatory activity in Albino rat assessed as inhibition of carrageenan-induced edema at 50 mg/kg, po after 3 hrs
Rattus norvegicus [12] = experiment: Antiinflammatory activity in Albino rat assessed as inhibition of carrageenan-induced edema at 50 mg/kg, po after 4 hrs
Rattus norvegicus [13] = experiment: Antiinflammatory activity in Albino rat assessed as inhibition of carrageenan-induced edema at 50 mg/kg, po after 5 hrs
Rattus norvegicus [14] = experiment: Antiinflammatory activity in Albino rat assessed as inhibition of carrageenan-induced edema at 50 mg/kg, po after 6 hrs

Compound | Activity (Mus musculus [1]) | Activity (Mus musculus [2]) | Activity (Mus musculus [3]) | Activity (Mus musculus [4]) | Activity (Mus musculus [5]) | Activity (Mus musculus [6]) | Activity (Mus musculus [7]) | Activity (Mus musculus [8]) | inhibition in vivo at 50 mg/kg (Rattus norvegicus [9]) | inhibition in vivo at 50 mg/kg (Rattus norvegicus [10]) | inhibition in vivo at 50 mg/kg (Rattus norvegicus [11]) | inhibition in vivo at 50 mg/kg (Rattus norvegicus [12]) | inhibition in vivo at 50 mg/kg (Rattus norvegicus [13]) | inhibition in vivo at 50 mg/kg (Rattus norvegicus [14])
Cc1ccc(-c2c(S(=O)(=O)c3ccccc3)cnc3c(Br)c(-c4ccccc4)nn23)cc1 | 43.8% | 1.02 | 78% | 1.02 | 68.4% | 0.84 | 85.6% | 0.99 | 65.5% | 61% | 54.8% | 12.5% | 0% | 6.6%
O=S(=O)(c1ccccc1)c1cnc2ncnn2c1-c1ccc(Br)cc1 | 5.4% | 0.12 | 6.8% | 0.08 | 5.4% | 0.06 | 10.8% | 0.12 | 2.2% | 4.2% | 1.6% | 1.3% | 0.8% | 0.9%
Cc1ccc(-c2c(S(=O)(=O)c3ccccc3)cnc3cc(-c4ccc(Br)cc4)nn23)cc1 | 29% | 0.67 | 56.4% | 0.73 | 56.4% | 0.7 | 65.2% | 0.76 | 74.1% | 72.6% | 69.2% | 26.6% | 31.7% | 54.3%
COc1ccc2c(c1)c(CC(=O)O)c(C)n2C(=O)c1ccc(Cl)cc1 [INDOMETHACIN] | 43% | – | 77.2% | – | 81% | – | 85.8% | – | 77% | 56% | 44% | 28.7% | 28.4% | 50%
Cc1ccc(-c2c(S(=O)(=O)c3ccccc3)cnc3ncnn23)cc1 | 7.1% | 0.16 | 5.3% | 0.06 | 0% | 0 | – | 0 | 7.5% | 5.2% | 4.4% | 3.3% | 2.4% | 1.9%
